# Only some compounds are listed: those with a hit (about 3.7% of all), similar ones and a draw of the others.
# KCNK3 inh = human KCNK3 channel inhibition, primary screen; O14649; CHO-KCNK3 thallium flux, FluxOR fluorescence; hits give low values; B-score at 10 µM; 340,000 tested, 0.84% active;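 active means B-score under library mean minus 4 SD, starting fluorescence ratio at most library mean plus 5 SD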;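 further: more negative B-score means stronger inhibition of thallium flux through KCNK3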
# KCNK9 inh = human KCNK9 channel inhibition. Q9NPC2. HEK293 KCNK9, FluxOR thallium flux fluorescence; hits give low values. B-score at 10 µM. 310,000 tested, 1.2% active;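 active means ratio B-score over 3 SD below the library mean, with starting fluorescence within 5 SD of its mean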;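 further: negative B-score means less thallium flux so channel inhibition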
# KCNQ1 block = human KCNQ1 channel inhibition. 310,000 tested, 1.3% active. B-score at 10 µM. CHO-K1 KCNQ1, FluxOR thallium flux fluorescence; hits give high values. AID 2642. P51787;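 active means compounds whose thallium flux B-score, printed positive for inhibition, exceeds three library SD while starting fluorescence stays within three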;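 further: channel opened by potassium depolarization with thallium stimulus after 20 min compound exposure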
# hERG rescue = hERG (human) protection from proarrhythmic block; Q12809; CHO-hERG, FluxOR thallium flux, dofetilide IC70 present; activation (rescue from dofetilide block), less the hit threshold, % at 10 µM; 310,000 tested, 0.51% active; AID 1511;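 active means activation above the mean of controls blocked by dofetilide plus 5 SD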;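 further: thallium influx through hERG after potassium depolarization seen as dye fluorescence rise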
# Kir21 inh = Kir2.1 (mouse) channel inhibition; HEK293-Kir2.1, FluxOR thallium flux fluorescence; hits give low values; P35561; B-score at 10 µM; 310,000 tested, 0.85% active;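 active means fluorescence ratio B-score at or below minus 3 SD of library scores, with starting-brightness B-score within 2 SD, cut at about -4.2 in these data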;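 further: channel flux triggered by added potassium and thallium sulfate stimulus; B-score of peak minus minimum fluorescence over baseline after thallium stimulus; more negative B-score means stronger Kir2.1 block with less thallium influx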
# KCNQ1 pot = potentiates or activates the human KCNQ1 potassium channel; B-score at 10 µM; 310,000 tested, 0.35% active; CHO-K1 KCNQ1, thallium flux FluxOR fluorescence; hits give high values; P51787;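 active means fluorescence ratio B-score, a plate-corrected score, at least three library SD, with initial intensity B-score within 5 SD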
#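 Assay system: CHO-K1 cells stably expressing KCNQ1. Medium: assay buffer for compound exposure, DMSO matched across wells. Timing: 37 °C overnight plating, 90-min dark dye load, 20-min compound pretreatment. Signal: kinetic FluxOR fluorescence, 10 s baseline plus 110 s post-stimulus.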
# KCNQ1 inh valid = reconfirmed blocker of the human KCNQ1 potassium channel | inhibition, % at 10 µM | shares compounds with KCNQ1 block | AID 588353 | KCNQ1 cell line, FluxOR thallium flux fluorescence | 1,600 tested, 93% active;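 active means primary screen active, with duplicate mean exceeding buffer control mean plus 3 SD of buffer wells, cut at about 28% in these data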;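 further: 0% = buffer control ratio and 100% = XE991 inhibitor control ratio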
# CHO KCNQ1 ctr = KCNQ1 inhibitor counter-screen hit in parental CHO cells | shares compounds with KCNQ1 block | parental CHO-K1, FluxOR thallium flux fluorescence ratio; hits give low values; zero means no signal rise above baseline | 1,600 tested, 21% active | fluorescence ratio (Tl flux) at 10 µM;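 active means mean of duplicate thallium-flux fluorescence ratios in parental host cells more than 5 SD below the buffer control mean, cut at about 0.38 in these data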;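 further: ratio is peak minus minimum fluorescence divided by baseline fluorescence; actives read low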
# KCNQ1 ephys val = confirmation of human KCNQ1 potassium channel inhibitors by electrophysiology. calls only at 10 µM. 490 tested, 20% active. shares compounds with KCNQ1 block. KCNQ1-CHO cells, automated patch clamp current;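 active means KCNQ1 current drop exceeding 3 SD of negative control wells, seen in both duplicate runs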;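 further: steady state current during a 2 s step from -80 to +40 mV; negative values mean current inhibition and positive values mean potentiation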
# KCNQ2 spec = KCNQ1 inhibitor that also blocks rat KCNQ2 channel; shares compounds with KCNQ1 block; KCNQ2 cells, FluxOR thallium flux fluorescence; inhibition, % at 10 µM; 1,600 tested, 71% active; AID 651746;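 active means mean percent inhibition of the KCNQ2 thallium signal more than 5 SD above the buffer-only control wells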;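 further: KCNQ2 expressed in CHO cells; 0% = buffer control wells and 100% = XE-991 inhibitor control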
# Target sequence (O88943 whole entry, looked up): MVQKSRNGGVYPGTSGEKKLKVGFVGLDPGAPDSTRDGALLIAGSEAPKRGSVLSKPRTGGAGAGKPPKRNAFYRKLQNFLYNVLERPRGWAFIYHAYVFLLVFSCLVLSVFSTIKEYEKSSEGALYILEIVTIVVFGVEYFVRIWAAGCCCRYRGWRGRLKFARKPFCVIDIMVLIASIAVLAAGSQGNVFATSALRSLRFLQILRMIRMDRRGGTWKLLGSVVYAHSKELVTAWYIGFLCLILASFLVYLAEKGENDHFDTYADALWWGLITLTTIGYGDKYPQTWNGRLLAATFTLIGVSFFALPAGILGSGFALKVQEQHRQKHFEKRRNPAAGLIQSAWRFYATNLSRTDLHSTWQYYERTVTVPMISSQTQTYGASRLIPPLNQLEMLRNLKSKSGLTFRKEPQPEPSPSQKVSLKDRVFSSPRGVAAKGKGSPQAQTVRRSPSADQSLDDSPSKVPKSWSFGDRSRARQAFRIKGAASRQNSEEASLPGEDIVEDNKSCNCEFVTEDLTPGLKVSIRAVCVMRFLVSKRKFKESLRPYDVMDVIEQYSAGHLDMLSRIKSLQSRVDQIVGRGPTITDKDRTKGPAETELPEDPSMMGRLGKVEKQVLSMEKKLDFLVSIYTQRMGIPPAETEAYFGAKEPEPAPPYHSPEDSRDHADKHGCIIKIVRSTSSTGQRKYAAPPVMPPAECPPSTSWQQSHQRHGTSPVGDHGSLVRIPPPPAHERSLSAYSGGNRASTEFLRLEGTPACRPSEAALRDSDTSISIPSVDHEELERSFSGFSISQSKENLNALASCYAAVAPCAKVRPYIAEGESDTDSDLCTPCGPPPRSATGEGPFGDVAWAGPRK
# KCNQ1 KCNE1 spec = KCNQ1 inhibitor that also blocks human KCNQ1/KCNE1 channel; shares compounds with KCNQ1 block; KCNQ1/KCNE1 cells, FluxOR thallium flux fluorescence; inhibition, % at 10 µM; 1,600 tested, 77% active;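 active means mean percent inhibition of duplicate wells above the buffer-only control mean plus 3 SD of those controls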;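 further: 0% = buffer only wells and 100% = XE-991 inhibitor control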
# The depositor's hits bear a star; i = inactive; . = no result shown; + = active, no number.
SMILES,KCNK3 inh,KCNK9 inh,KCNQ1 block,hERG rescue,Kir21 inh,KCNQ1 pot,KCNQ1 inh valid,CHO KCNQ1 ctr,KCNQ2 spec,KCNQ1 KCNE1 spec,others
O=C(CCC1CCCCC1)Nc1nnc(C(F)(F)F)s1,i,i,6*,0,-0.21,i,64*,0.54,i,34%*,
COc1ccc2c(c1)c(CC(=O)Nc1ccccc1OC)c(C)n2C(=O)c1ccc(Cl)cc1,i,i,7*,-7,0.43,i,43*,0.39,91%*,48%*,
CCOC(=O)C1=C(CC)Nc2ccccc2N=C1NC(=O)Nc1ccc(Cl)c(Cl)c1,i,-6.9*,11*,-4,1.9,i,116*,0.52,i,i,KCNQ1 ephys val=i
CC(C)(C)C(=O)Cn1c(=N)n(Cc2ccccc2)c2ccccc21,i,i,7*,-16,-0.19,i,86*,0.39,114%*,90%*,
Cc1nnc2ccc(-c3ccc(NS(=O)(=O)c4ccc(Cl)s4)cc3)nn12,i,.,.,.,.,.,.,.,.,.,
Cc1ccc(-n2cccn2)c(CN2CCCC(C(=O)c3sccc3C)C2)c1 (stereo not drawn),i,i,9*,-17,-4.5*,i,72*,0.4,99%*,54%*,
CC(=O)c1cccc(NC(=O)CN2C(=O)C(=O)N(Cc3ccco3)C2=O)c1,i,.,.,.,.,.,.,.,.,.,
COc1cc(OC)cc(C(=O)Nc2ccc(-c3nc4ccccc4o3)cc2)c1,i,i,10*,-7,0.03,i,130*,0.4,89%*,69%*,KCNQ1 ephys val=i
COc1ccc(C(=O)C(C)OC(=O)CNC(=O)c2ccco2)cc1 (stereo not drawn),i,.,.,.,.,.,.,.,.,.,
Cc1ccc(O)c(-c2cc3ccccc3[nH]2)c1,i,i,10*,-6,-3.3,i,132*,0.46,i,166%*,
Cc1ccc(SCc2cc(=O)[nH]c(Nc3nc(C)c4ccc(C)cc4n3)n2)cc1,i,i,i,-11,0,i,.,.,.,.,
Cc1nc2c(-c3ccccc3)c(C)nn2c(N)c1-c1ccccc1,i,i,7*,-6,-1.3,i,+,0.45,i,i,KCNQ1 ephys val=i
CSc1cccc(CN2CCCC(CO)(Cc3cccc(Cl)c3)C2)c1 (stereo not drawn),i,i,7*,-18,-1.2,i,56*,0.41,101%*,86%*,
CCOc1cccc(CN2CCN(CCCc3ccccc3)C(CCO)C2)c1O (stereo not drawn),i,i,i,-1,-0.29,i,.,.,.,.,
CC(=O)c1cccc(S(=O)(=O)Nc2ccc3nc(C)sc3c2)c1,i,i,i,-14,-0.08,i,.,.,.,.,
O=C(c1cc(-c2cccs2)nn1-c1ccccc1)N1CCN(S(=O)(=O)c2ccccc2)CC1,i,i,7*,-17,-0.17,i,60*,0.48,91%*,100%*,
Cc1nc2ccc(S(=O)(=O)Nc3cc(-c4nc5cccnc5s4)ccc3C)cc2s1,i,i,i,-17,-0.02,i,.,.,.,.,
Cc1cnc(C(=O)OCC(=O)Nc2c(Cl)cc(Cl)cc2Cl)cn1,i,.,.,.,.,.,.,.,.,.,
CSc1cccc(NC(=O)Nc2ccc(Cl)cc2)c1,i,i,17*,-17,1.2,i,68*,0.39,61%*,44%*,
CCOc1cc2c3c(c1)C1(Nc4ccccc4S1)C(=O)N3C(C)(C)CC2C (stereo not drawn),i,i,8*,-11,-0.18,i,96*,0.48,i,77%*,KCNQ1 ephys val=i
Cc1cc(NC(=S)Nc2cccnc2)ccc1Br,i,i,10*,-24,-0.05,i,67*,0.49,i,i,
CC(=O)Oc1ccc([C@@H]2COc3c(ccc4c3C=CC(C)(C)O4)C2)c(OC(C)=O)c1,i,i,7*,-10,-0.51,i,136*,0.42,90%*,78%*,
N/C(Cc1cccc2ccccc12)=N\OC(=O)COc1ccccc1,i,i,i,-8,0.75,i,.,.,.,.,
Cc1ccc(-n2cccn2)c(CN2CCC(CO)(CCc3ccccc3)CC2)c1,i,i,i,-11,-2.1,i,.,.,.,.,
O=C(NCC(c1cccs1)N1CCOCC1)c1ccccc1NS(=O)(=O)c1cccc([N+](=O)[O-])c1 (stereo not drawn),i,i,i,-9,0.85,i,.,.,.,.,
SMILES,KCNK3 inh,KCNK9 inh,KCNQ1 block,hERG rescue,Kir21 inh,KCNQ1 pot,KCNQ1 inh valid,CHO KCNQ1 ctr,KCNQ2 spec,KCNQ1 KCNE1 spec,others
CC(NCc1cccnc1)c1ccccc1 (stereo not drawn),i,i,i,-11,-1,i,.,.,.,.,
COc1ccc(Nc2nc(NC(C)(C)C)nc(N3CCCC3)n2)c(OC)c1,i,i,8*,-15,-0.26,i,144*,0.32*,i,+,
CCc1ccc(NC(=O)CSCc2ccc(C(=O)O)cc2)cc1,i,i,i,-5,0.01,i,.,.,.,.,
Cc1cccc(NC(=O)CCNC(=O)c2ccco2)c1,i,i,i,-3,0.68,i,.,.,.,.,
Cc1c(C(=O)Nc2nnc(C(F)(F)F)s2)oc2ccccc12,i,i,7*,-11,0.51,i,69*,0.54,i,i,
O=c1[nH]c(=O)n(-c2ccc(F)cc2)c2c1C(C(F)(F)F)(C(F)(F)F)N=C(c1ccc(F)cc1)N2,i,i,6*,-10,0.65,i,57*,0.52,64%*,i,
C=C(C)CN(CC)c1nc(N)c(C#N)c(CC#N)c1C#N,i,i,i,-15,1.3,i,.,.,.,.,
O=C(O)c1ccc(NC(=O)c2ccccc2NC(=O)c2cccc(F)c2)cc1,i,i,i,-3,0.66,i,.,.,.,.,
CCCc1ccc(C(C)NC(=S)NC2CCCCC2)cc1 (stereo not drawn),i,i,6*,-3,-0.35,i,46*,0.73,i,i,
Cc1ccc(N2C(=O)N(CC(=O)NCc3ccccc3Cl)C(=O)C2C)cc1 (stereo not drawn),i,i,i,-2,2,i,.,.,.,.,

# Screens: PubChem, Johns Hopkins Ion Channel Center
